Laboratory results from ChEMBL document CHEMBL1914385, “Isolation, structure, and biological activities of Fellutamides C and D from an undescribed Metulocladosporiella (Chaetothyriales) using the genome-wide Candida albicans fitness test” (J Nat Prod, 2011).
Converted amounts (≈) assume the structure as drawn. The source made the active and inactive calls. The calls are words filed in the database; no cut-off is given here. Non-standard residues stand in square brackets, D forms with d. Residues, ends and D or L forms follow the SMILES beside them. *: point of attachment. Myristoyl = CCCCCCCCCCCCCC(=O)*; Leu(ol) = CC(C)C[C@H](N)CO

Columns and labels:
Candida albicans [1] = experiment: Antifungal activity against Candida albicans at 200 ug/ml after 24 hrs by NCCLS M27-P broth macrodilution method; type: functional, organism-based
Candida albicans [2] = experiment: Antifungal activity against Candida albicans harboring heterozygous deletion of PRE4/orf19.4230 at 0.01 to 10 ug/mL after 24 hrs by NCCLS M27-P broth macrodilution method; type: functional, organism-based
Candida albicans [3] = experiment: Antifungal activity against wild-type Candida albicans at 0.01 to 10 ug/mL after 24 hrs by NCCLS M27-P broth macrodilution method; type: functional, organism-based
Candida albicans [4] = experiment: Antifungal activity against Candida albicans harboring heterozygous deletion of PRE4/orf19.4230 at 10 ug/mL after 24 hrs by NCCLS M27-P broth macrodilution method; type: functional, organism-based
Candida albicans [5] = experiment: Antifungal activity against wild-type Candida albicans at 10 ug/mL after 24 hrs by NCCLS M27-P broth macrodilution method; type: functional, organism-based
Candida albicans [6] = experiment: Ratio of lactacystin IC50 to compound IC50 for Candida albicans 26S proteasome
PC-3 = experiment: Growth inhibition of human PC3 cells; type: functional, cell-based
Summary of the method: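 PC-3 cells treated for 48 h across an 8-point dose series (final 50 000, 12 500, 3125, 781.3, 195.3, 48.8, 12.2, 3.1 nM). Viable cell mass was measured by ATP luminescence (Vialight) to give IC50.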

Candida albicans [7] = experiment: Antifungal activity against Candida albicans harboring heterozygous deletion of orf19.3168/RPN8 after 24 hrs by NCCLS M27-P broth macrodilution method; type: functional
Candida albicans [8] = experiment: Antifungal activity against Candida albicans after 24 hrs by NCCLS M27-P broth macrodilution method; type: functional
Candida tropicalis = experiment: Antifungal activity against Candida tropicalis MY1012 after 24 hrs by NCCLS M27-P broth macrodilution method; type: functional; settings: MY1012, 24 h
Summary of the method: (§1)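 MIC panel run in the fitness-test medium (modified RPMI), following an earlier published MIC method.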

Candida albicans [9] = experiment: Antifungal activity against Candida albicans harboring heterozygous deletion of PRE4/orf19.4230 after 24 hrs by NCCLS M27-P broth macrodilution method; type: functional
Candida albicans [10] = experiment: Antifungal activity against Candida albicans harboring heterozygous deletion of orf19.4088/NUP188 after 24 hrs by NCCLS M27-P broth macrodilution method; type: functional
Pichia kudriavzevii = experiment: Antifungal activity against Candida krusei ATCC 6258 after 24 hrs by NCCLS M27-P broth macrodilution method; type: functional; settings: ATCC 6258, 24 h; summary of the method: as §1
Candida albicans [11] = experiment: Ratio of gliotoxin IC50 to compound IC50 for Candida albicans 26S proteasome
Staphylococcus aureus = experiment: Antibacterial activity against Staphylococcus aureus MB2865; type: functional
[12] = tested on: Trichophyton mentagrophytes; experiment: Antifungal activity against Trichophyton mentagrophytes MF7004 after 24 hrs by NCCLS M27-P broth macrodilution method; type: functional; settings: MF7004, 24 h; summary of the method: as §1
Candida albicans [13] = experiment: Antifungal activity against Candida albicans 2323 after 24 hrs by NCCLS M27-P broth macrodilution method; type: functional; settings: Candida albicans, 2323, 24 h; summary of the method: as §1
Candida parapsilosis = experiment: Antifungal activity against Candida parapsilosis ATCC 22019 after 24 hrs by NCCLS M27-P broth macrodilution method; type: functional; settings: Lodderomyces parapsilosis, ATCC 22019, 24 h; summary of the method: as §1
Nakaseomyces glabratus = experiment: Antifungal activity against Candida glabrata MY1381 after 24 hrs by NCCLS M27-P broth macrodilution method; type: functional; settings: MY1381, 24 h; summary of the method: as §1
Candida albicans [14] = experiment: Antifungal activity against Candida albicans harboring heterozygous deletion of orf19.5378/SCL1 after 24 hrs by NCCLS M27-P broth macrodilution method; type: functional
Clavispora lusitaniae = experiment: Antifungal activity against Candida lusitaniae MY1396 after 24 hrs by NCCLS M27-P broth macrodilution method; type: functional; settings: MY1396, 24 h; summary of the method: as §1
A549 = experiment: Growth inhibition of human A549 cells at 3.1 to 50000 nM
Aspergillus fumigatus = experiment: Antifungal activity against Aspergillus fumigatus MF5668 after 24 hrs by NCCLS M27-P broth macrodilution method; type: functional; settings: MF5668, 24 h; summary of the method: as §1
[15] = Inhibition of Candida albicans 26S proteasome
Summary of the method: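 Chymotrypsin-like proteasome activity measured by luminogenic Proteasome-Glo assay, with modifications. Used whole-cell extracts of exponential-phase C. albicans, about 10⁶ cell equivalents per assay.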

CC(=O)N[C@@H](CSC(=O)[C@]1([C@@H](O)C(C)C)NC(=O)[C@H](C)[C@@H]1O)C(=O)O
Activity (Candida albicans [1]): inactive

CCCCCCCCCCCCCC(=O)N[C@@H](CC(N)=O)C(=O)N[C@@H](CCC(N)=O)C(=O)N[C@H](C=O)CC(C)C (Myristoyl-Asn-Gln-Leu-aldehyde)
Activity (Candida albicans [2]): Active | Activity (Candida albicans [3]): Active

CCCCCCCCCCCCCC(=O)N[C@@H](CC(N)=O)C(=O)N[C@@H](CCC(N)=O)C(=O)N[C@H](CO)CC(C)C (Myristoyl-Asn-Gln-[Leu(ol)])
Activity (Candida albicans [4]): inactive | Activity (Candida albicans [5]): inactive

CCCCCCCCCCC[C@@H](O)CC(=O)N[C@@H](CC(N)=O)C(=O)N[C@H](C(=O)N[C@H](C=O)C(C)C)C(O)CC(N)=O (stereo partly specified) [FELLUTAMIDE C]
Ratio IC50 (Candida albicans [6]): 10 | IC50 (PC-3): 440 nM | MIC (Candida albicans [7]): 2.5 µg/mL (≈ 4.27 µM) | MIC (Candida albicans [8]): 1.25 µg/mL (≈ 2.13 µM) | MIC (Candida tropicalis): 4 µg/mL (≈ 6.83 µM) | MIC (Candida albicans [9]): 2.5 µg/mL (≈ 4.27 µM) | MIC (Candida albicans [10]): 2.5 µg/mL (≈ 4.27 µM) | MIC (Pichia kudriavzevii): 4 µg/mL (≈ 6.83 µM) | Ratio IC50 (Candida albicans [11]): 10 | MIC (Staphylococcus aureus): > 32 µg/mL | MIC [12]: > 32 µg/mL | MIC (Candida albicans [13]): 4 µg/mL (≈ 6.83 µM) | MIC (Candida parapsilosis): 2 µg/mL (≈ 3.41 µM) | MIC (Nakaseomyces glabratus): 4 µg/mL (≈ 6.83 µM) | MIC (Candida albicans [14]): 2.5 µg/mL (≈ 4.27 µM) | MIC (Clavispora lusitaniae): 16 µg/mL (≈ 27.3 µM) | growth inhibition (GI) (A549): inactive | MIC (Aspergillus fumigatus): 16 µg/mL (≈ 27.3 µM) | IC50 [15]: 0.2 µg/mL (≈ 0.341 µM)

CCCCCCCCCCC[C@@H](O)CC(=O)N[C@@H](CC(N)=O)C(=O)N[C@H](C(=O)N[C@H](C=O)CC(C)C)C(O)CC(N)=O (stereo partly specified) [FELLUTAMIDE D]
Ratio IC50 (Candida albicans [6]): 10 | IC50 (PC-3): 160 nM | MIC (Candida albicans [7]): 10 µg/mL (≈ 16.7 µM) | MIC (Candida albicans [8]): 1.25 µg/mL (≈ 2.08 µM) | MIC (Candida tropicalis): 8 µg/mL (≈ 13.3 µM) | Activity (Candida albicans [2]): Active | MIC (Candida albicans [9]): 10 µg/mL (≈ 16.7 µM) | MIC (Candida albicans [10]): 10 µg/mL (≈ 16.7 µM) | MIC (Pichia kudriavzevii): 8 µg/mL (≈ 13.3 µM) | Ratio IC50 (Candida albicans [11]): 10 | MIC (Staphylococcus aureus): > 32 µg/mL | MIC [12]: > 32 µg/mL | MIC (Candida albicans [13]): 16 µg/mL (≈ 26.7 µM) | MIC (Candida parapsilosis): 8 µg/mL (≈ 13.3 µM) | MIC (Nakaseomyces glabratus): 8 µg/mL (≈ 13.3 µM) | MIC (Candida albicans [14]): 10 µg/mL (≈ 16.7 µM) | Activity (Candida albicans [3]): Active | MIC (Clavispora lusitaniae): 32 µg/mL (≈ 53.4 µM) | growth inhibition (GI) (A549): inactive | MIC (Aspergillus fumigatus): 32 µg/mL (≈ 53.4 µM) | IC50 [15]: 0.2 µg/mL (≈ 0.333 µM)

CN1C(=O)[C@]23CC4=CC=C[C@H](O)[C@H]4N2C(=O)[C@@]1(CO)SS3 [GLIOTOXIN]
MIC (Candida albicans [8]): 4 µg/mL (≈ 12.3 µM)
